Published values of several laboratories.
Compare with care: the assays were run in different laboratories.

SMILES	target or system	test	system	setting	quantity	value
CCCCCn1cc(C(=O)Nc2cccc3ccccc23)c2ccccc21		metabolic stability	Sprague-Dawley rat, liver microsomes	1 µM, pH 7.4	half-life	2.21 min
C[C@]12CC[C@H](n3ccnc3)CC1=CC[C@@H]1[C@@H]2CC[C@]2(C)C(n3cnc4ccccc43)=CC[C@@H]12.Cl			male CD-1 mouse, plasma	oral, 10 mg/kg	bioavailability	> 100%
Cc1cc(C)nc(Nc2ncc(C(=O)NCCc3c(C)[nH]c4ccccc34)cn2)c1		metabolic stability	male Sprague-Dawley rat, hepatocytes	1 µM	half-life	22 min
COc1cc2c(cc1C(=O)Nc1ccc(C(C)(C)C)cc1)CCCCC2	NHDF	cell growth or viability, ATP luminescence		24 h	CC50	148 µM
Nc1c2c(nc3c1C(c1cccc([N+](=O)[O-])c1)c1ccc(OS(=O)(=O)c4ccc(F)cc4)cc1O3)CCCC2 (stereo not drawn)	SH-SY5Y	cell growth or viability, MTT		25 µM	viability	48.8%
O=C(Nc1ccc(Cl)cc1)Nc1cccc(-c2cccc(N3CCCC3)n2)c1		metabolic stability	rat, liver microsomes	pH 7.4	half-life	13.4 min
CCC[C@@](N)(CO)CCc1ccc(OCCCCCC(C)C)cc1			mouse, plasma	oral, 10 mg/kg	AUC(0-t)	227 nM·h
Nc1c2c(nc3c1C(c1ccc(Cl)c(Cl)c1)c1ccc(OCC(=O)c4ccc(Cl)cc4)cc1O3)CCCC2 (stereo not drawn)	SH-SY5Y	cell growth or viability, MTT		0.4 µM	viability	89.5%
COc1cc2c(cc1C(=O)Nc1ccc(C(C)(C)C#N)cc1)CCCCC2	NHDF	cell growth or viability, ATP luminescence		24 h	CC50	94 µM
CN1CCCCC1Cn1cc(C(=O)c2cc([N+](=O)[O-])ccc2I)c2ccccc21 (racemic)		metabolic stability	rat, liver microsomes		half-life	13.7 min
COC(=O)C1CCN(C(=O)c2ccc(NCc3cnc4nc(N)nc(N)c4n3)cc2)CC1	Cytochrome P450 2C9 (CYP2C9, Homo sapiens, UniProt P11712)	enzyme activity, inhibitor, luciferase		10 µM	inhibition	-7.15%
COc1ccc(S(=O)(=O)Oc2ccc3c(c2)Oc2nc4c(c(N)c2C3c2cccc(OC)c2)CCCC4)cc1 (stereo not drawn)	SH-SY5Y	cell growth or viability, MTT		1.6 µM	viability	84.3%
